# Measurements published in ChEMBL document CHEMBL1641499, “Towards echinomycin mimetics by grafting quinoxaline residues on glycophane scaffolds” (Bioorg Med Chem, 2011).
# Calls of active or inactive are those of the source. The rule behind the calls is not given here.
# Legend:
# Conditions in all cases: Bos taurus
# Calf thymus DNA [1] = experiment: Binding affinity to calf thymus DNA assessed as change on melting temperature (reference value: 76 degC)
# Calf thymus DNA [2] = experiment: Binding affinity to calf thymus DNA at 20 uM after 20 mins by UV spectrophotometer analysis; format: nucleic-acid assay
# Method in brief: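 Compound stock diluted in cuvette to 20 µM final with degassed 100 mM NaCl, 10 mM NaH2PO4, pH 7.0. Calf thymus DNA was added from stock. After each addition the sample was heated to 65 °C and cooled slowly (5 °C/min), and the UV-vis spectrum was recorded 20 min later at 25 °C. DNA concentration was set from ε260 = 6600 M−1 cm−1.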
# Calf thymus DNA [3] = experiment: Binding affinity to calf thymus DNA assessed as fluorescence enhancement at 20 uM by steady state fluorescence emission spectroscopic analysis relative to control
Structure (SMILES),Tm (Calf thymus DNA [1]) [°C],Activity (Calf thymus DNA [2]),fold change (FC) (Calf thymus DNA [3])
CS[C@H]1SC[C@H]2C(=O)N(C)[C@@H](C(C)C)C(=O)OC[C@@H](NC(=O)c3cnc4ccccc4n3)C(=O)N[C@@H](C)C(=O)N(C)[C@@H]1C(=O)N(C)[C@@H](C(C)C)C(=O)OC[C@@H](NC(=O)c1cnc3ccccc3n1)C(=O)N[C@@H](C)C(=O)N2C,79,Active,
C=CCO[C@H]1O[C@H](C(=O)N(Cc2ccc(CN(Cc3cnc4ccccc4n3)C(=O)[C@H]3O[C@H](OCC=C)[C@H](O)[C@@H](O)[C@@H]3O)cc2)Cc2cnc3ccccc3n2)[C@@H](O)[C@H](O)[C@H]1O,79,Active,2.8
C=CCCCO[C@H]1O[C@H](C(=O)N(Cc2ccc(CN(Cc3cnc4ccccc4n3)C(=O)[C@H]3O[C@H](OCCCC=C)[C@H](O)[C@@H](O)[C@@H]3O)cc2)Cc2cnc3ccccc3n2)[C@@H](O)[C@H](O)[C@H]1O,81,Active,2.8
O=C1[C@H]2O[C@H](OC/C=C/CO[C@H]3O[C@H](C(=O)N(Cc4cnc5ccccc5n4)Cc4ccc(cc4)CN1Cc1cnc4ccccc4n1)[C@@H](O)[C@H](O)[C@H]3O)[C@H](O)[C@@H](O)[C@@H]2O,78,Active,5.5
O=C1[C@H]2O[C@H](OCCC/C=C/CCCO[C@H]3O[C@H](C(=O)N(Cc4cnc5ccccc5n4)Cc4ccc(cc4)CN1Cc1cnc4ccccc4n1)[C@@H](O)[C@H](O)[C@H]3O)[C@H](O)[C@@H](O)[C@@H]2O,79,Active,
